ChEMBL document CHEMBL5705905, “Pharmacological targeting of kinases MST1 and MST2 augments tissue repair and regeneration” (Sci Transl Med, 2016)
The source made the active and inactive calls. The calls are words filed in the database; no cut-off is given here.

Experiments:
[1] = biological target: Tyrosine-protein kinase BTK (Homo sapiens) (UniProt Q06187); assay: Inhibition of BTK (unknown origin) assessed as remaining activity at 1 uM by Kinome scan method relative to control
Summary of the method: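 Active-site-dependent competition-binding (KINOMEscan) panel of 468 kinases, test compound at 1 μM (from a 10 mM DMSO stock). Read-out is ctrl% = (test signal − positive control signal)/(negative control signal − positive control signal) × 100. DMSO is the negative control (100%) and a control compound is the positive control (0%). Lower ctrl% means tighter binding.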

[2] = biological target: Cyclin-dependent kinase 13 (Homo sapiens) (UniProt Q14004); assay: Inhibition of CDC2L5 (unknown origin) assessed as remaining activity at 1 uM by Kinome scan method relative to control
Summary of the method: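 Active-site-dependent competition-binding profiling (KINOMEscan) at 1 μM against a 468-kinase panel; compound supplied from a 10 mM DMSO stock. Read-out is ctrl% = (test signal − positive control signal)/(negative control signal − positive control signal) × 100. DMSO is the negative control (100%) and a control compound the positive control (0%). Lower ctrl% means tighter binding.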

[3] = biological target: Epidermal growth factor receptor (Homo sapiens) (UniProt P00533); assay: Inhibition of EGFR (unknown origin) assessed as remaining activity at 1 uM by Kinome scan method relative to control
[4] = test system: Epidermal growth factor receptor (Homo sapiens), P00533 [UNDEFINED MUTATION]; assay: Inhibition of EGFR L747-S752del/P753S mutant (unknown origin) assessed as remaining activity at 1 uM by Kinome scan method relative to control
[5] = test system: Epidermal growth factor receptor (Homo sapiens), P00533 [T790M]; assay: Inhibition of EGFR T790M mutant (unknown origin) assessed as remaining activity at 1 uM by Kinome scan method relative to control
[6] = biological target: Ephrin type-A receptor 5 (Homo sapiens) (UniProt P54756); assay: Inhibition of EPHA5 (unknown origin) assessed as remaining activity at 1 uM by Kinome scan method relative to control
[7] = biological target: Inhibitor of nuclear factor kappa-B kinase subunit alpha (Homo sapiens) (UniProt O15111); assay: Inhibition of IKK-alpha (unknown origin) assessed as remaining activity at 1 uM by Kinome scan method relative to control
[8] = biological target: Mitogen-activated protein kinase 10 (Homo sapiens) (UniProt P53779); assay: Inhibition of JNK3 (unknown origin) assessed as remaining activity at 1 uM by Kinome scan method relative to control
[9] = test system: Mast/stem cell growth factor receptor Kit (Homo sapiens), P10721 [D816V]; assay: Inhibition of KIT D816V mutant (unknown origin) assessed as remaining activity at 1 uM by Kinome scan method relative to control
[10] = biological target: MAP/microtubule affinity-regulating kinase 3 (Homo sapiens) (UniProt P27448); assay: Inhibition of MARK3 (unknown origin) assessed as remaining activity at 1 uM by Kinome scan method relative to control
MAP/microtubule affinity-regulating kinase 3 (Homo sapiens), sequence (P27448 whole entry, looked up): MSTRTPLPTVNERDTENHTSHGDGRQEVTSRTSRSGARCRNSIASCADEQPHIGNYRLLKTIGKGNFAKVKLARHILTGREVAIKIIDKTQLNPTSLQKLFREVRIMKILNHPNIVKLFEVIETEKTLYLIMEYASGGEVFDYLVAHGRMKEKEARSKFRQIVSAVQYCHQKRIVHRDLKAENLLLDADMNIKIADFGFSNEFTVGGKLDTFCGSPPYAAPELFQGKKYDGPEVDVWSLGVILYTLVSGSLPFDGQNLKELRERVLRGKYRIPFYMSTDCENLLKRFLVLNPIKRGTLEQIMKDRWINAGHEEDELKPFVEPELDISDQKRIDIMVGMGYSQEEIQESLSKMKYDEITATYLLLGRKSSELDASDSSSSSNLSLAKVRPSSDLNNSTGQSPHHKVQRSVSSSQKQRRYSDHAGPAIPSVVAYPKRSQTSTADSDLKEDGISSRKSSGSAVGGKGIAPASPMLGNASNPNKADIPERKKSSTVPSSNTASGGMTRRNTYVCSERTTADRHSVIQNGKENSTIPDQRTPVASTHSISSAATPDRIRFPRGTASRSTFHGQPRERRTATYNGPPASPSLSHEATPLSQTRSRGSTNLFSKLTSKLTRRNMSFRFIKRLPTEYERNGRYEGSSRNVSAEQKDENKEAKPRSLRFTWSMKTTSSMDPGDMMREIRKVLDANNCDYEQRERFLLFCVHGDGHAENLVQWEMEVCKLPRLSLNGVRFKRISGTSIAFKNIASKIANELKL

[11] = biological target: Dual specificity mitogen-activated protein kinase kinase 4 (Homo sapiens) (UniProt P45985); assay: Inhibition of MEK4 (unknown origin) assessed as remaining activity at 1 uM by Kinome scan method relative to control
Dual specificity mitogen-activated protein kinase kinase 4 (Homo sapiens), sequence (P45985 whole entry): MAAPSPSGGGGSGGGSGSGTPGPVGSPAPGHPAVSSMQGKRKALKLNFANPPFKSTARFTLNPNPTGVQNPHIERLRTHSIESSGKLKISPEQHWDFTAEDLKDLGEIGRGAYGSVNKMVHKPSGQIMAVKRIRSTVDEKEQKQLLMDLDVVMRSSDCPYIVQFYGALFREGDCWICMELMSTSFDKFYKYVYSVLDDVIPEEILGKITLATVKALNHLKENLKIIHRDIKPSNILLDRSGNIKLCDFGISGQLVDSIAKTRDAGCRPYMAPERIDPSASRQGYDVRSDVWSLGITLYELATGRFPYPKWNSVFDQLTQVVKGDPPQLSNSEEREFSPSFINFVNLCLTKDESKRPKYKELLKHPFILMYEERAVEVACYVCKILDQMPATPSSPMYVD

[12] = biological target: Serine/threonine-protein kinase Nek3 (Homo sapiens) (UniProt P51956); assay: Inhibition of NEK3 (unknown origin) assessed as remaining activity at 1 uM by Kinome scan method relative to control
Serine/threonine-protein kinase Nek3 (Homo sapiens), sequence (P51956 whole entry): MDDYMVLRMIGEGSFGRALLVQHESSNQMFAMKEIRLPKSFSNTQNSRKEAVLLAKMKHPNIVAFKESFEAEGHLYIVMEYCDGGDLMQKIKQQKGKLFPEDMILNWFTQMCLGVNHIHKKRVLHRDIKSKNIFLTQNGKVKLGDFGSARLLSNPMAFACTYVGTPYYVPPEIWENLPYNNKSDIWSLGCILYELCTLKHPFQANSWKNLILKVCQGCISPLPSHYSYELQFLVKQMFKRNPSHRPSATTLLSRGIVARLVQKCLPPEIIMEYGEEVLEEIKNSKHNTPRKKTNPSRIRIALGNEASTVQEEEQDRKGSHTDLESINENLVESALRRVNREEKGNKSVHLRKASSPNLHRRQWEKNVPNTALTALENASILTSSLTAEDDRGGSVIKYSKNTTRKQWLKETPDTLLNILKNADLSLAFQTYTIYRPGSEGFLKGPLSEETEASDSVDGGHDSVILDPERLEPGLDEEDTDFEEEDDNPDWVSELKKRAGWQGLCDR

[13] = biological target: Serine/threonine-protein kinase Nek5 (Homo sapiens) (UniProt Q6P3R8); assay: Inhibition of NEK5 (unknown origin) assessed as remaining activity at 1 uM by Kinome scan method relative to control
[14] = biological target: Mitogen-activated protein kinase 13 (Homo sapiens) (UniProt O15264); assay: Inhibition of P38delta (unknown origin) assessed as remaining activity at 1 uM by Kinome scan method relative to control
Mitogen-activated protein kinase 13 (Homo sapiens), sequence (O15264 whole entry): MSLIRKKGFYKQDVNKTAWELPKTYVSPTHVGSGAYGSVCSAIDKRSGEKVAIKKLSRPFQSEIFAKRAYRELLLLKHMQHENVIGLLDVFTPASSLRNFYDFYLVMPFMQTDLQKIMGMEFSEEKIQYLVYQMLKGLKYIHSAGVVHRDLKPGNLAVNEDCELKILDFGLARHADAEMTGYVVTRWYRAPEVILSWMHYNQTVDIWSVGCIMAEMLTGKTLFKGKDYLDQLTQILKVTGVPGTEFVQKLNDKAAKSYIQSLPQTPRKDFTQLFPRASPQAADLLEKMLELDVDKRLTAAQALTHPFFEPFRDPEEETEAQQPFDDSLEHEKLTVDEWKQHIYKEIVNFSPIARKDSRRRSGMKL

[15] = biological target: Cyclin-dependent kinase 18 (Homo sapiens) (UniProt Q07002); assay: Inhibition of PCTK3 (unknown origin) assessed as remaining activity at 1 uM by Kinome scan method relative to control
[16] = test system: Phosphatidylinositol 4,5-bisphosphate 3-kinase catalytic subunit alpha isoform (Homo sapiens), P42336 [E542K]; assay: Inhibition of PIK3CA E542K mutant (unknown origin) assessed as remaining activity at 1 uM by Kinome scan method relative to control
[17] = biological target: Interferon-induced, double-stranded RNA-activated protein kinase (Homo sapiens) (UniProt P19525); assay: Inhibition of PRKR (unknown origin) assessed as remaining activity at 1 uM by Kinome scan method relative to control
[18] = biological target: Receptor-interacting serine/threonine-protein kinase 4 (Homo sapiens) (UniProt P57078); assay: Inhibition of RIPK4 (unknown origin) assessed as remaining activity at 1 uM by Kinome scan method relative to control
[19] = biological target: Rho-associated protein kinase 1 (Homo sapiens) (UniProt Q13464); assay: Inhibition of ROCK1 (unknown origin) assessed as remaining activity at 1 uM by Kinome scan method relative to control
Summary of the method: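 KINOMEscan active-site competition binding assay at 1 μM against 468 kinases. Ctrl% = (test − positive control)/(negative control DMSO − positive control) × 100; lower values mean tighter binding.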

[20] = biological target: SRSF protein kinase 2 (Homo sapiens) (UniProt P78362); assay: Inhibition of SRPK2 (unknown origin) assessed as remaining activity at 1 uM by Kinome scan method relative to control
SRSF protein kinase 2 (Homo sapiens), sequence (P78362 whole entry, looked up): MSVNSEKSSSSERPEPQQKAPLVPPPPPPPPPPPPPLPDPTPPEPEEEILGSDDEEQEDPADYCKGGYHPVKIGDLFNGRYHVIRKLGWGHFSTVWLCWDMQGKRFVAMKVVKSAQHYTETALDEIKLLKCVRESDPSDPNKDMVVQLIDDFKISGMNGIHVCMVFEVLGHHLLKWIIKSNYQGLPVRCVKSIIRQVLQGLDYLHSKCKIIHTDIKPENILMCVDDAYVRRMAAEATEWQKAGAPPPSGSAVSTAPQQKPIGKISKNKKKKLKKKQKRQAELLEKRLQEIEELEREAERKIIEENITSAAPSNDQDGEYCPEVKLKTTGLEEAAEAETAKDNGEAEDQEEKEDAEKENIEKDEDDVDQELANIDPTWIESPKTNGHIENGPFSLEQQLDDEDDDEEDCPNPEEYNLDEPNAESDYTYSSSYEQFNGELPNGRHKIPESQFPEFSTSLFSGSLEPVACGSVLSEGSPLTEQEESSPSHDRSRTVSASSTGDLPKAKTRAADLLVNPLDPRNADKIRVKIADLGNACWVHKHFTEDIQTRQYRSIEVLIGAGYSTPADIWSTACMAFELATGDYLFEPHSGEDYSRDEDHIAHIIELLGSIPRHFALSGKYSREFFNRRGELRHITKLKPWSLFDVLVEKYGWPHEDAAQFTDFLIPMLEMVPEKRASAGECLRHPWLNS

[21] = biological target: TRAF2 and NCK-interacting protein kinase (Homo sapiens) (UniProt Q9UKE5); assay: Inhibition of TNIK (unknown origin) assessed as remaining activity at 1 uM by Kinome scan method relative to control
[22] = biological target: NT-3 growth factor receptor (Homo sapiens) (UniProt Q16288); assay: Inhibition of TRKC (unknown origin) assessed as remaining activity at 1 uM by Kinome scan method relative to control
NT-3 growth factor receptor (Homo sapiens), sequence (Q16288 32-839 limits assumed): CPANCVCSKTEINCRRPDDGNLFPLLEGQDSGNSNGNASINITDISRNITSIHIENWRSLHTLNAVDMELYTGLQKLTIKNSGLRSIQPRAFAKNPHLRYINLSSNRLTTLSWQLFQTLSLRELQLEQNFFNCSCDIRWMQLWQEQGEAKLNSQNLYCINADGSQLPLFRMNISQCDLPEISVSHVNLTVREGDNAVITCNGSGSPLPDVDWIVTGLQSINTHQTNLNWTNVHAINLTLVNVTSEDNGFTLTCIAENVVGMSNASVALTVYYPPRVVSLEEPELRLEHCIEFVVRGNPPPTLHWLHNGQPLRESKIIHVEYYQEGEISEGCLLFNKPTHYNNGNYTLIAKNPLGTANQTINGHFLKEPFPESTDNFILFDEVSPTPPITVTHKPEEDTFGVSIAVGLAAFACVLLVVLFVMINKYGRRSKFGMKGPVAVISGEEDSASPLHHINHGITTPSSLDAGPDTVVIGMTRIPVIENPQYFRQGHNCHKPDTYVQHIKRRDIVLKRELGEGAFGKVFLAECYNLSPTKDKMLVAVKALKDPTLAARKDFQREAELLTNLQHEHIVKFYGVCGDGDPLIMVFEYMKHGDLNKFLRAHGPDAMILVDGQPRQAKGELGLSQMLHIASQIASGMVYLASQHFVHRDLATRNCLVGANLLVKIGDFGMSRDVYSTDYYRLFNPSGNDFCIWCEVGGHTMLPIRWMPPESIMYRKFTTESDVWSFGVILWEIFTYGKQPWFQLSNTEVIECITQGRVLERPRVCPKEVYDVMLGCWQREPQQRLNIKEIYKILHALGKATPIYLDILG

[23] = biological target: Mitogen-activated protein kinase kinase kinase 2 (Homo sapiens, UniProt Q9Y2U5); assay: Binding affinity to MAP3K2 (unknown origin) assessed as dissociation constant
[24] = biological target: Phosphatidylinositol 4,5-bisphosphate 3-kinase catalytic subunit gamma isoform (Homo sapiens, UniProt P48736); assay: Binding affinity to PIK3CG (unknown origin) assessed as dissociation constant
Phosphatidylinositol 4,5-bisphosphate 3-kinase catalytic subunit gamma isoform, sequence (P48736 whole entry, canonical isoform): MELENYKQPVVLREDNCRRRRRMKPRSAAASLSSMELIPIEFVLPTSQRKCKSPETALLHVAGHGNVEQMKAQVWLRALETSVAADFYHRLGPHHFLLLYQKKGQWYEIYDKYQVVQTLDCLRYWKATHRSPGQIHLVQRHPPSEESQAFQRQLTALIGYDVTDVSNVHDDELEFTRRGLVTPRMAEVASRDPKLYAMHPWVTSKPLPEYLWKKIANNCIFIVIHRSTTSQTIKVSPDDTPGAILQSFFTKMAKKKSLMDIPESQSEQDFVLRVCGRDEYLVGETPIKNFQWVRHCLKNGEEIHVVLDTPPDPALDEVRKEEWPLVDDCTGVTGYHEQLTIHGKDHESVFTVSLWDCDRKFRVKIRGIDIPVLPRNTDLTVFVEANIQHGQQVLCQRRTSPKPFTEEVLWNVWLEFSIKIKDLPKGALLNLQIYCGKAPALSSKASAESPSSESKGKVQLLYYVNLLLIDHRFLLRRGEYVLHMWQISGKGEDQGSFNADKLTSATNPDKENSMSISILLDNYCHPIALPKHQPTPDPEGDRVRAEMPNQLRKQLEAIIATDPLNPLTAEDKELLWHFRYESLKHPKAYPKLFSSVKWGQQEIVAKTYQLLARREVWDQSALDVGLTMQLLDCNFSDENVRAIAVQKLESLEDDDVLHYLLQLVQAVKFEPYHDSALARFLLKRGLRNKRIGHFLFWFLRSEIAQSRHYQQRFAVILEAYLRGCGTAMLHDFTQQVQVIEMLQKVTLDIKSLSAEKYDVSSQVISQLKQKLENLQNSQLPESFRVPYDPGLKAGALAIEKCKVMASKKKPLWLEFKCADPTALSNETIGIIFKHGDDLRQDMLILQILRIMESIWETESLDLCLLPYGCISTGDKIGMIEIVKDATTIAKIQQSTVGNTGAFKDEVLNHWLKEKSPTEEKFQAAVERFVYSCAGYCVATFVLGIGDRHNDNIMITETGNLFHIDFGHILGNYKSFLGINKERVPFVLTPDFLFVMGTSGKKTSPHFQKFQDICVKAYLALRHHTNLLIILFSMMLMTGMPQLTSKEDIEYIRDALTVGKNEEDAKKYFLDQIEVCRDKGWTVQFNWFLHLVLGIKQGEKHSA

[25] = biological target: Phosphatidylinositol 5-phosphate 4-kinase type-2 gamma (Homo sapiens, UniProt Q8TBX8); assay: Binding affinity to PIP5K2C (unknown origin) assessed as dissociation constant
Phosphatidylinositol 5-phosphate 4-kinase type-2 gamma, sequence (Q8TBX8 whole entry): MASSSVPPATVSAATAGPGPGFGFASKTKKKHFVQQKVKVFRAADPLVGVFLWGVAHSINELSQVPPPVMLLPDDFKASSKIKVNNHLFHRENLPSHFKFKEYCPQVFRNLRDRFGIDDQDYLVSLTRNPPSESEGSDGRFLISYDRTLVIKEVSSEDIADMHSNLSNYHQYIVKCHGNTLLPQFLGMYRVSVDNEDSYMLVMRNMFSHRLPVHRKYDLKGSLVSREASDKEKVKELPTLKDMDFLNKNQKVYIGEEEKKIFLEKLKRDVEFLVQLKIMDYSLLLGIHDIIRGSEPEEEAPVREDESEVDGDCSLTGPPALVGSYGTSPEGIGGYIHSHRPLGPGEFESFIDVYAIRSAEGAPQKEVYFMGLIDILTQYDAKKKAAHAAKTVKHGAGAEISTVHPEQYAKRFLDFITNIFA

[26] = test system: Primary hepatocyte; assay: Inhibition of MST1/2 (unknown origin) in mouse Primary hepatocyte cells assessed as H2O2 stimulated MOB1 phosphorylation level at 1 to 3 uM by immunoblot analysis; format: cell-based; details: dose 1-3 µM
[27] = test system: HepG2; assay: Inhibition of Flag-tagged MST1 D109A mutant (unknown origin) in human HepG2 cells assessed as MOB1 phosphorylation level at 3 uM by immunoblot analysis; format: cell-based
[28] = Inhibition of recombinant His-tagged full-length MST1 Y101F/D109A mutant (unknown origin) expressing in Escherichia coli assessed as MOB1 phosphorylation level incubated for 15 min by immunoblot analysis; parameters: species or system Homo sapiens
[29] = test system: Mus musculus; assay: Protection against APAP induced liver injury in mouse assessed as continual expansion of centrilobular necrotic lesions at 1 mg/kg, ip administered at 1.5 hrs by TUNEL staining; format: functional, organism-based

**Q.** Which Activity [1] does the source give for CN1C(=O)c2sccc2N(C)c2nc(Nc3ccc(S(N)(=O)=O)cc3)ncc21 here?
**A.** 48%

**Q.** What about the Activity [2] of the same compound?
**A.** 90%

**Q.** And the Activity [3]?
**A.** 100%

**Q.** And the Activity [4]?
**A.** 73%

**Q.** What about the Activity [5] of the same compound?
**A.** 92%

**Q.** And the Activity [6]?
**A.** 100%

**Q.** And the Activity [7]?
**A.** 94%

**Q.** What about the Activity [8] of the same compound?
**A.** 82%

**Q.** What about the Activity [9] of the same compound?
**A.** 94%

**Q.** And the Activity [10]?
**A.** 98%

**Q.** What about the Activity [11] of the same compound?
**A.** 100%

**Q.** What about the Activity [12] of the same compound?
**A.** 66%

**Q.** And the Activity [13]?
**A.** 97%

**Q.** What about the Activity [14] of the same compound?
**A.** 94%

**Q.** What about the Activity [15] of the same compound?
**A.** 100%

**Q.** What about the Activity [16] of the same compound?
**A.** 48%

**Q.** What about the Activity [17] of the same compound?
**A.** 100%

**Q.** What about the Activity [18] of the same compound?
**A.** 9.5%

**Q.** And the Activity [19]?
**A.** 89%

**Q.** What about the Activity [20] of the same compound?
**A.** 93%

**Q.** And the Activity [21]?
**A.** 71%

**Q.** What about the Activity [22] of the same compound?
**A.** 55%

**Q.** And the Kd [23]?
**A.** 19 nM

**Q.** What about the Kd [24] of the same compound?
**A.** 4.8 nM

**Q.** What about the Kd [25] of the same compound?
**A.** 34 nM

**Q.** And the inhibition [26]?
**A.** Active

**Q.** What about the inhibition [27] of the same compound?
**A.** Active

**Q.** And the IC50 [28]?
**A.** 1390 nM

**Q.** What about the Activity [29] of the same compound?
**A.** Active
